Source: ChEMBL document CHEMBL4011648, “Adamantyl Antiestrogens with Novel Side Chains Reveal a Spectrum of Activities in Suppressing Estrogen Receptor Mediated Activities in Breast Cancer Cells” (J Med Chem, 2017)
The source made the active and inactive calls. The calls are words filed in the database; no cut-off is given here.

Key:
MDA-MB-231 = experiment: Antiproliferative activity against ERalpha-negative human MDA-MB-231 cells at 3 uM after 6 days by WST-1 assay; assay type: functional, cell-based
Procedure, shortened: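 ERα-negative MDA-MB-231 breast cancer cells screened for proliferation with compound at 3 μM; WST-1 read-out at 450 nm after 6 days, relative to vehicle.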

[1] = molecular target: T1, Estrogen receptor (Homo sapiens) (UniProt P03372); experiment: Downregulation of ER-alpha levels in ER-positive human MCF-7 cells at 3 uM after 24 hrs by in-cell Western assay
T1 sequence (whole entry): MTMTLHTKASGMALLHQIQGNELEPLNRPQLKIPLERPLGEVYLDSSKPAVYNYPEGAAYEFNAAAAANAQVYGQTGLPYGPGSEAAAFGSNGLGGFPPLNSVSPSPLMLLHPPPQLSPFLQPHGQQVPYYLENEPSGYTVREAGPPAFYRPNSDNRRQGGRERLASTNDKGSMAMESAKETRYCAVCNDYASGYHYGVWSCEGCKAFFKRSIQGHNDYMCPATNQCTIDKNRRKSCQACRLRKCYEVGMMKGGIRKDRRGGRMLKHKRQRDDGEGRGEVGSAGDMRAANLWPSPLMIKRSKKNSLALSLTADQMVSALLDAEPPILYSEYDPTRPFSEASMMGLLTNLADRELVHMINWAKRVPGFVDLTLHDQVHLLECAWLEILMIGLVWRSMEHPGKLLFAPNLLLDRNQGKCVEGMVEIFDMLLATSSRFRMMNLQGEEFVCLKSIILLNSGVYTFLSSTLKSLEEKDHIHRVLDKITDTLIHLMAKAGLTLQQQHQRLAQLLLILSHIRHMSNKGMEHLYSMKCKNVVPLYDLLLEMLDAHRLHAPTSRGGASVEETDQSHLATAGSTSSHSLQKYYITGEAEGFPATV

[2] = molecular target: T1, Estrogen receptor (Homo sapiens); experiment: Displacement of [3H]estradiol from full-length human ERalpha receptor by scintillation counting relative to estradiol
Estrogen receptor [3] = molecular target: T2, Estrogen receptor (Homo sapiens, UniProt P03372); experiment: Displacement of [3H]estradiol from full-length human ERalpha receptor by scintillation counting
T2 sequence (P03372 whole entry): T1 sequence (whole entry)

Estrogen receptor [4] = molecular target: T2, Estrogen receptor; experiment: Downregulation of human ERalpha in human MCF-7 cells after 24 hrs by in-cell Western immunoassay method; assay type: cell-based
Procedure, shortened: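 MCF-7 cells at 3000 cells/well treated 24 h (3 μM screen or dose-response); formaldehyde-fixed, Triton-permeabilized, stained with rabbit HC-20 anti-ERα overnight at 4 °C, IR secondary plus Cell Tag 700 normalization; in-cell Western imaging, ERα relative to vehicle, average of at least three independent experiments.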

Estrogen receptor [5] = molecular target: T2, Estrogen receptor; experiment: Downregulation of ERalpha in human MCF-7 cells assessed as reduction of estradiol-induced GREB1 mRNA levels after 24 hrs by RT-PCR method; assay type: cell-based
Procedure, shortened: (§1)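 MCF-7 cells in full medium (5% FBS) with 3 × 10−10 M E2, treated 24 h across a concentration range; TRIzol RNA, reverse transcription, SYBR green qPCR for GREB1, PgR or pS2 normalized to 36B4, fold change versus vehicle; mean ± SD of at least two independent experiments in triplicate.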

Estrogen receptor [6] = molecular target: T2, Estrogen receptor; experiment: Downregulation of ERalpha in human MCF-7 cells assessed as reduction of estradiol-induced PgR mRNA levels after 24 hrs by RT-PCR method; assay type: cell-based; procedure, shortened: as §1
Estrogen receptor [7] = molecular target: T2, Estrogen receptor; experiment: Downregulation of ERalpha in human MCF-7 cells assessed as reduction of estradiol-induced pS2 mRNA levels after 24 hrs by RT-PCR method; assay type: cell-based; procedure, shortened: as §1
[8] = molecular target: T1, Estrogen receptor (Homo sapiens); experiment: Downregulation of human ERalpha in human MCF-7 cells at 3 x 10^-10 M after 24 hrs by Western blot method; assay type: cell-based
Procedure, shortened: (§2)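 MCF-7 cells treated 24 h at 3 × 10−10, 3 × 10−8 or 3 × 10−6 M; whole-cell extracts with protease/phosphatase inhibitors, 10% SDS-PAGE, nitrocellulose, probed with anti-ERα F10 and β-actin; ERα given as percent of vehicle.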

[9] = molecular target: T1, Estrogen receptor (Homo sapiens); experiment: Downregulation of human ERalpha in human MCF-7 cells at 3 x 10^-6 M after 24 hrs by Western blot method; assay type: cell-based; procedure, shortened: as §2
[10] = molecular target: T1, Estrogen receptor (Homo sapiens); experiment: Downregulation of human ERalpha in human MCF-7 cells at 3 x 10^-8 M after 24 hrs by Western blot method; assay type: cell-based; procedure, shortened: as §2
MCF7 [11] = experiment: Antiproliferative activity against ER-positive human MCF7 cells at 3 uM after 6 days by WST-1 assay; assay type: functional
Procedure, shortened: (§3)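 MCF-7 cells (ATCC), 6-day compound exposure; viability by WST-1 absorbance at 450 nm, expressed relative to vehicle-treated controls. Run in triplicate; 3 μM single-concentration screen values are averages of two to three independent experiments. Dose-response curves give IC50.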

MCF7 [12] = experiment: Antiproliferative activity against ER-positive human MCF7 cells after 6 days by WST-1 assay; assay type: functional, cell-based; details: MCF7, 144 h; procedure, shortened: as §3

Row | SMILES | Activity (MDA-MB-231) | Activity [1] | RBA [2] [%] | Ki (Estrogen receptor [3]) [nM] | Activity (MCF7 [11]) | other results
1 | CCC(=C(c1ccc(O)cc1)c1ccc(/C=C/C(=O)O)cc1)c1ccccc1 | inactive |  |  |  |  | 
2 | NC(=O)/C=C/c1ccc(C(=C2C3CC4CC(C3)CC2C4)c2ccc(O)cc2)cc1 | inactive | inactive | 71 | 0.27 |  | 
3 | O=C(/C=C/c1ccc(C(=C2C3CC4CC(C3)CC2C4)c2ccc(O)cc2)cc1)N(CCO)CCO | inactive |  | 115 | 0.13 |  | 
4 | O=C(O)/C=C/c1ccc(C(=C2C3CC4CC(C3)CC2C4)c2ccc(O)cc2)cc1 | inactive | Active | 51 | 0.4 | Active | IC50 (Estrogen receptor [4]): 17 nM; IC50 (Estrogen receptor [5]): 500 nM; IC50 (Estrogen receptor [6]): 500 nM; IC50 (Estrogen receptor [7]): 500 nM; Activity [8]: Active; Activity [9]: Active; Activity [10]: Active; IC50 (MCF7 [12]): 31 nM
5 | COC(=O)/C=C/c1ccc(C(=C2C3CC4CC(C3)CC2C4)c2ccc(O)cc2)cc1 | inactive | inactive | 46 |  |  | 
6 | CN(CCO)C(=O)/C=C/c1ccc(C(=C2C3CC4CC(C3)CC2C4)c2ccc(O)cc2)cc1 | inactive |  |  |  |  | 
7 | O=C(/C=C/c1ccc(C(=C2C3CC4CC(C3)CC2C4)c2ccc(O)cc2)cc1)OCCCO | inactive | inactive | 28 |  |  | 
8 | CCCNC(=O)/C=C/c1ccc(C(=C2C3CC4CC(C3)CC2C4)c2ccc(O)cc2)cc1 | inactive |  | 18 | 1.1 | Active | 
9 | N#C/C=C/c1ccc(C(=C2C3CC4CC(C3)CC2C4)c2ccc(O)cc2)cc1 | inactive | Active | 14 | 1.4 | inactive | 
10 | CN(C)CCNC(=O)/C=C/c1ccc(C(=C2C3CC4CC(C3)CC2C4)c2ccc(O)cc2)cc1 | inactive |  | 57 | 0.35 |  | 
11 | O=C(/C=C/c1ccc(C(=C2C3CC4CC(C3)CC2C4)c2ccc(O)cc2)cc1)NCCCCO | inactive |  | 56 | 0.36 | Active | 
12 | O=C(/C=C/c1ccc(C(=C2C3CC4CC(C3)CC2C4)c2ccc(O)cc2)cc1)NCCO | inactive | Active | 109 | 0.18 | 24% | IC50 (Estrogen receptor [4]): 5.6 nM; IC50 (MCF7 [12]): 2.4 nM
13 | CCCCNC(=O)/C=C/c1ccc(C(=C2C3CC4CC(C3)CC2C4)c2ccc(O)cc2)cc1 | inactive | Active | 28 |  | Active | 
14 | NCCCCNC(=O)/C=C/c1ccc(C(=C2C3CC4CC(C3)CC2C4)c2ccc(O)cc2)cc1 | inactive | Active |  |  |  | 
15 | O=C(/C=C/c1ccc(C(=C2C3CC4CC(C3)CC2C4)c2ccc(O)cc2)cc1)NCC(F)(F)F | inactive | inactive | 15 | 1.33 |  | 
16 | CCCCCNC(=O)/C=C/c1ccc(C(=C2C3CC4CC(C3)CC2C4)c2ccc(O)cc2)cc1 | inactive |  | 27 | 0.74 | Active | 
17 | O=C(/C=C/c1ccc(C(=C2C3CC4CC(C3)CC2C4)c2ccc(O)cc2)cc1)NCCCCCO | inactive |  | 31 | 0.65 | Active | 
18 | O=C(/C=C/c1ccc(C(=C2C3CC4CC(C3)CC2C4)c2ccc(O)cc2)cc1)NCCCO | inactive |  | 47 |  | 30% | IC50 (Estrogen receptor [4]): 0.53 nM; IC50 (Estrogen receptor [5]): 50 nM; IC50 (Estrogen receptor [6]): 50 nM; IC50 (Estrogen receptor [7]): 50 nM; Activity [8]: Active; Activity [9]: Active; Activity [10]: Active; IC50 (MCF7 [12]): 1.9 nM
19 | CCOC(=O)/C=C/c1ccc(C(=C2C3CC4CC(C3)CC2C4)c2ccc(O)cc2)cc1 | inactive | inactive | 13 | 3.3 |  | 
20 | CCCCCC(=O)/C=C/c1ccc(C(=C2C3CC4CC(C3)CC2C4)c2ccc(O)cc2)cc1 | inactive |  | 12 | 1.7 |  | 
21 | O=C(/C=C/c1ccc(C(=C2C3CC4CC(C3)CC2C4)c2ccc(O)cc2)cc1)OCCCCO | inactive | Active | 44 | 0.45 |  | 
22 | NCCNC(=O)/C=C/c1ccc(C(=C2C3CC4CC(C3)CC2C4)c2ccc(O)cc2)cc1 | inactive | Active | 35 | 0.57 | Active | 
23 | CCCCOC(=O)/C=C/c1ccc(C(=C2C3CC4CC(C3)CC2C4)c2ccc(O)cc2)cc1 | inactive | Active | 11 | 1.8 | 40% | 
24 | NCCCNC(=O)/C=C/c1ccc(C(=C2C3CC4CC(C3)CC2C4)c2ccc(O)cc2)cc1 | inactive | Active | 54 |  | Active | 
25 | CC(C)CCCCCOC(=O)/C=C/c1ccc(C(=C2C3CC4CC(C3)CC2C4)c2ccc(O)cc2)cc1 | inactive | Active | 2.8 | 7.1 |  | 
26 | CCCNS(=O)(=O)/C=C/c1ccc(C(=C2C3CC4CC(C3)CC2C4)c2ccc(O)cc2)cc1 | inactive | Active | 52 | 0.38 | Active | 
27 | CCCCN(C)C(=O)/C=C/c1ccc(C(=C2C3CC4CC(C3)CC2C4)c2ccc(O)cc2)cc1 | inactive | inactive | 28 |  | inactive | 
28 | O=C(/C=C/c1ccc(C(=C2C3CC4CC(C3)CC2C4)c2ccc(O)cc2)cc1)OCCO | inactive | inactive | 54 |  |  | 
